ChEMBL document CHEMBL3525913, “Metabolism-dependent inhibition of CYP3A4 by lapatinib: evidence for formation of a metabolic intermediate complex with a nitroso/oxime metabolite formed via a nitrone intermediate” (Drug Metab Dispos, 2013)

How the values were obtained:
Liver microsome = experiment: Drug level in human liver microsomes treated with lapatinib at 50 uM by LC/MS/MS analysis; assay type: ADME
Method in brief: (§1)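 Lapatinib 50 μM (added in DMSO) incubated 30 min at 37°C in 100 mM potassium phosphate pH 7.4 with HLM 1 mg/mL or recombinant CYP3A4+b5 / CYP3A5+b5 100 pmol/mL. Reaction started with NADPH 1 mM. Protein re-isolated by ultracentrifugation (100,000 x g, 4°C, 60 min), washed (KCl/EDTA), resuspended in phosphate buffer, ±2 mM ferricyanide 10 min 37°C, quenched with acetonitrile, then high-resolution LC/MS profiling.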

Cytochrome P450 3A4 = Cytochrome P450 3A4 (Homo sapiens, UniProt P08684); experiment: Activity of recombinant CYP3A4 (unknown origin) assessed as compound formation treated with lapatinib at 50 uM by LC/MS/MS analysis; assay type: ADME; conditions: recombinant enzyme; method in brief: as §1
Chain of Cytochrome P450 3A4 (P08684 whole entry): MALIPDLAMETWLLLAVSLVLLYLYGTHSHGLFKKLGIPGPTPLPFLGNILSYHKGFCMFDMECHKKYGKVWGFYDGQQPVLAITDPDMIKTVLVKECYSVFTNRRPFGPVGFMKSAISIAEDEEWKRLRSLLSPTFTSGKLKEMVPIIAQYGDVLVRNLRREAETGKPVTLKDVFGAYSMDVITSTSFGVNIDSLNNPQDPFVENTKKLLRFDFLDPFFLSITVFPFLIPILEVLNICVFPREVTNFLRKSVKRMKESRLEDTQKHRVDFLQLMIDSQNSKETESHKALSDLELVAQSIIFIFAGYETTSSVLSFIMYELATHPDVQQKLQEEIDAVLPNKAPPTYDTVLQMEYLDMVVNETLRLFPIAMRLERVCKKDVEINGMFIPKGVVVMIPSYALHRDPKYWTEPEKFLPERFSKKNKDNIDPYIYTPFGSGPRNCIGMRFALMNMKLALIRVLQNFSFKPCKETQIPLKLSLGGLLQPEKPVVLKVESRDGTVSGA

[1] = Retention time of the compound by LC/MS/MS analysis relative to lapatinib; assay type: physicochemical
Method in brief: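 Phenyl UPLC column (1.7 μm, 2.1 x 100 mm), 0.1% formic acid in water/acetonitrile, 0.4 mL/min. Gradient: 10% organic for 1 min, to 90% over 13 min, held 0.5 min. Detection by accurate-mass MS. Retention times expressed relative to lapatinib.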

Cytochrome P450 3A5 = Cytochrome P450 3A5 (Homo sapiens, UniProt P20815); experiment: Activity of recombinant CYP3A5 (unknown origin) assessed as compound formation treated with lapatinib at 50 uM by LC/MS/MS analysis; assay type: ADME; conditions: recombinant enzyme; method in brief: as §1
Chain of Cytochrome P450 3A5 (P20815 whole entry): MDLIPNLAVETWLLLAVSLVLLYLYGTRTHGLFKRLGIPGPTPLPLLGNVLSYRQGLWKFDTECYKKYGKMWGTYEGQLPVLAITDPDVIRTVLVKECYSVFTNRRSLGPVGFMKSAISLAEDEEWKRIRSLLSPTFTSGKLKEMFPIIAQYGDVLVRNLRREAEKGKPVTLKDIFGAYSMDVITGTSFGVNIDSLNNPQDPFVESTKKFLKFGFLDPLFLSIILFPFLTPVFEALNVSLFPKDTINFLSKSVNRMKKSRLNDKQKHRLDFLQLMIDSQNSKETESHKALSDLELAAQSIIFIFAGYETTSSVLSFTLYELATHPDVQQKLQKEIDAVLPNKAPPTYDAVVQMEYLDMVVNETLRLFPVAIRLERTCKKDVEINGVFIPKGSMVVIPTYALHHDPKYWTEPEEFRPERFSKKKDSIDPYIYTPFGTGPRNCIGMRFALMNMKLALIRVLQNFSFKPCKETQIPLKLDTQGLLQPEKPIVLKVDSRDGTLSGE

SMILES | Drug metabolism (Liver microsome) | Drug metabolism (Cytochrome P450 3A4) | Ratio [1] | Drug metabolism (Cytochrome P450 3A5)
O=Cc1ccc(-c2ccc3ncnc(Nc4ccc(OCc5cccc(F)c5)c(Cl)c4)c3c2)o1 | metabolite_detected | metabolite_detected | 1.21 | metabolite_detected
CS(=O)(=O)CCNCc1ccc(-c2ccc3ncnc(Nc4ccc(O)c(Cl)c4)c3c2)o1 | metabolite_detected | metabolite_detected | 0.5 | metabolite_detected
CS(=O)(=O)CC/[N+]([O-])=C/c1ccc(-c2ccc3ncnc(Nc4ccc(OCc5cccc(F)c5)c(Cl)c4)c3c2)o1 | metabolite_detected | metabolite_detected | 1.11 | metabolite_detected
OCc1ccc(-c2ccc3ncnc(Nc4ccc(OCc5cccc(F)c5)c(Cl)c4)c3c2)o1 | metabolite_detected | metabolite_detected | 1.13 | metabolite_detected
